{"source": "ChEMBL document CHEMBL4152256", "about": "“Structure-activity relationship of new antimalarial 1-aryl-3-susbtituted propanol derivatives: Synthesis, preliminary toxicity profiling, parasite life cycle stage studies, target exploration, and targeted delivery” (Eur J Med Chem, 2018)", "key": {"Plasmodium falciparum [1]": {"test_system": "Plasmodium falciparum", "assay": "Antiplasmodial activity against multidrug-resistant Plasmodium falciparum FCR-3 by [3H]-hypoxanthine incorporation assay", "type": "functional, organism-based, FCR-3/Gambia", "details": "Plasmodium falciparum, FCR-3/Gambia", "procedure,_shortened": "(§1)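 Blood-stage P. falciparum 3D7 and FCR-3 were tested by a modified [3H]-hypoxanthine incorporation assay. Chloroquine was the reference in all runs.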"}, "Plasmodium falciparum [2]": {"test_system": "Plasmodium falciparum", "assay": "Antiplasmodial activity against chloroquine-sensitive Plasmodium falciparum 3D7 by [3H]-hypoxanthine incorporation assay", "type": "functional, organism-based", "details": "Plasmodium falciparum, 3D7", "procedure,_shortened": "as §1"}, "[3]": {"assay": "Genotoxicity in Salmonella typhimurium TA1535 harboring pSK1002 assessed as survival at 0.125 mg/ml in absence of Sprague-Dawley rat liver S9 fraction after by SOS/umu assay relative to control", "type": "toxicity, organism-based", "details": "salmonella enterica subsp. enterica serovar typhimurium, read-out: Survival"}, "[4]": {"assay": "Genotoxicity in Salmonella typhimurium TA1535 harboring pSK1002 assessed as umu gene induction at 0.125 mg/ml in absence of Sprague-Dawley rat liver S9 fraction after by SOS/umu assay relative to control", "type": "toxicity, organism-based", "details": "salmonella enterica subsp. enterica serovar typhimurium, read-out: FC"}, "[5]": {"assay": "Genotoxicity in Salmonella typhimurium TA1535 harboring pSK1002 assessed as survival at 0.125 mg/ml in presence of Sprague-Dawley rat liver S9 fraction after by SOS/umu assay relative to control", "type": "toxicity, organism-based", "details": "salmonella enterica subsp. enterica serovar typhimurium, read-out: Survival"}, "[6]": {"assay": "Genotoxicity in Salmonella typhimurium TA1535 harboring pSK1002 assessed as umu gene induction at 0.063 mg/ml in absence of Sprague-Dawley rat liver S9 fraction after by SOS/umu assay relative to control", "type": "toxicity, organism-based", "details": "salmonella enterica subsp. enterica serovar typhimurium, read-out: FC"}, "[7]": {"assay": "Genotoxicity in Salmonella typhimurium TA1535 harboring pSK1002 assessed as survival at 0.063 mg/ml in presence of Sprague-Dawley rat liver S9 fraction after by SOS/umu assay relative to control", "type": "toxicity, organism-based", "details": "salmonella enterica subsp. enterica serovar typhimurium, read-out: Survival"}, "[8]": {"assay": "Genotoxicity in Salmonella typhimurium TA1535 harboring pSK1002 assessed as umu gene induction at 0.063 mg/ml in presence of Sprague-Dawley rat liver S9 fraction after by SOS/umu assay relative to control", "type": "toxicity, organism-based", "details": "salmonella enterica subsp. enterica serovar typhimurium, read-out: FC"}, "[9]": {"assay": "Genotoxicity in Salmonella typhimurium TA1535 harboring pSK1002 assessed as survival at 0.031 mg/ml in presence of Sprague-Dawley rat liver S9 fraction after by SOS/umu assay relative to control", "type": "toxicity, organism-based", "details": "salmonella enterica subsp. enterica serovar typhimurium, read-out: Survival"}, "[10]": {"assay": "Genotoxicity in Salmonella typhimurium TA1535 harboring pSK1002 assessed as umu gene induction at 0.031 mg/ml in presence of Sprague-Dawley rat liver S9 fraction after by SOS/umu assay relative to control", "type": "toxicity, organism-based", "details": "salmonella enterica subsp. enterica serovar typhimurium, read-out: FC"}, "[11]": {"assay": "Genotoxicity in Salmonella typhimurium TA1535 harboring pSK1002 assessed as survival at 0.016 mg/ml in absence of Sprague-Dawley rat liver S9 fraction after by SOS/umu assay relative to control", "type": "toxicity, organism-based", "details": "salmonella enterica subsp. enterica serovar typhimurium, read-out: Survival"}, "[12]": {"assay": "Genotoxicity in Salmonella typhimurium TA1535 harboring pSK1002 assessed as umu gene induction at 0.016 mg/ml in absence of Sprague-Dawley rat liver S9 fraction after by SOS/umu assay relative to control", "type": "toxicity, organism-based", "details": "salmonella enterica subsp. enterica serovar typhimurium, read-out: FC"}, "[13]": {"assay": "Genotoxicity in Salmonella typhimurium TA1535 harboring pSK1002 assessed as survival at 0.016 mg/ml in presence of Sprague-Dawley rat liver S9 fraction after by SOS/umu assay relative to control", "type": "toxicity, organism-based", "details": "salmonella enterica subsp. enterica serovar typhimurium, read-out: Survival"}, "[14]": {"assay": "Genotoxicity in Salmonella typhimurium TA1535 harboring pSK1002 assessed as umu gene induction at 0.016 mg/ml in presence of Sprague-Dawley rat liver S9 fraction after by SOS/umu assay relative to control", "type": "toxicity, organism-based", "details": "salmonella enterica subsp. enterica serovar typhimurium, read-out: FC"}, "[15]": {"assay": "Genotoxicity in Salmonella typhimurium TA1535 harboring pSK1002 assessed as survival at 0.008 mg/ml in absence of Sprague-Dawley rat liver S9 fraction after by SOS/umu assay relative to control", "type": "toxicity, organism-based", "details": "salmonella enterica subsp. enterica serovar typhimurium, read-out: Survival"}, "[16]": {"assay": "Genotoxicity in Salmonella typhimurium TA1535 harboring pSK1002 assessed as umu gene induction at 0.008 mg/ml in absence of Sprague-Dawley rat liver S9 fraction after by SOS/umu assay relative to control", "type": "toxicity, organism-based", "details": "salmonella enterica subsp. enterica serovar typhimurium, read-out: FC"}, "[17]": {"assay": "Genotoxicity in Salmonella typhimurium TA1535 harboring pSK1002 assessed as survival at 0.008 mg/ml in presence of Sprague-Dawley rat liver S9 fraction after by SOS/umu assay relative to control", "type": "toxicity, organism-based", "details": "salmonella enterica subsp. enterica serovar typhimurium, read-out: Survival"}, "[18]": {"assay": "Genotoxicity in Salmonella typhimurium TA1535 harboring pSK1002 assessed as umu gene induction at 0.008 mg/ml in presence of Sprague-Dawley rat liver S9 fraction after by SOS/umu assay relative to control", "type": "toxicity, organism-based", "details": "salmonella enterica subsp. enterica serovar typhimurium, read-out: FC"}, "[19]": {"assay": "Genotoxicity in Salmonella typhimurium TA1535 harboring pSK1002 assessed as survival at 0.004 mg/ml in absence of Sprague-Dawley rat liver S9 fraction after by SOS/umu assay relative to control", "type": "toxicity, organism-based", "details": "salmonella enterica subsp. enterica serovar typhimurium, read-out: Survival"}, "[20]": {"assay": "Genotoxicity in Salmonella typhimurium TA1535 harboring pSK1002 assessed as umu gene induction at 0.004 mg/ml in absence of Sprague-Dawley rat liver S9 fraction after by SOS/umu assay relative to control", "type": "toxicity, organism-based", "details": "salmonella enterica subsp. enterica serovar typhimurium, read-out: FC"}, "[21]": {"assay": "Genotoxicity in Salmonella typhimurium TA1535 harboring pSK1002 assessed as survival at 0.004 mg/ml in presence of Sprague-Dawley rat liver S9 fraction after by SOS/umu assay relative to control", "type": "toxicity, organism-based", "details": "salmonella enterica subsp. enterica serovar typhimurium, read-out: Survival"}, "[22]": {"assay": "Genotoxicity in Salmonella typhimurium TA1535 harboring pSK1002 assessed as umu gene induction at 0.004 mg/ml in presence of Sprague-Dawley rat liver S9 fraction after by SOS/umu assay relative to control", "type": "toxicity, organism-based", "details": "salmonella enterica subsp. enterica serovar typhimurium, read-out: FC"}, "[23]": {"assay": "Genotoxicity in Salmonella typhimurium TA1535 harboring pSK1002 assessed as survival at 0.002 mg/ml in absence of Sprague-Dawley rat liver S9 fraction after by SOS/umu assay relative to control", "type": "toxicity, organism-based", "details": "salmonella enterica subsp. enterica serovar typhimurium, read-out: Survival"}, "[24]": {"assay": "Genotoxicity in Salmonella typhimurium TA1535 harboring pSK1002 assessed as umu gene induction at 0.002 mg/ml in absence of Sprague-Dawley rat liver S9 fraction after by SOS/umu assay relative to control", "type": "toxicity, organism-based", "details": "salmonella enterica subsp. enterica serovar typhimurium, read-out: FC"}, "[25]": {"assay": "Genotoxicity in Salmonella typhimurium TA1535 harboring pSK1002 assessed as survival at 0.002 mg/ml in presence of Sprague-Dawley rat liver S9 fraction after by SOS/umu assay relative to control", "type": "toxicity, organism-based", "details": "salmonella enterica subsp. enterica serovar typhimurium, read-out: Survival"}, "[26]": {"assay": "Genotoxicity in Salmonella typhimurium TA1535 harboring pSK1002 assessed as umu gene induction at 0.002 mg/ml in presence of Sprague-Dawley rat liver S9 fraction after by SOS/umu assay relative to control", "type": "toxicity, organism-based", "details": "salmonella enterica subsp. enterica serovar typhimurium, read-out: FC"}, "[27]": {"assay": "Genotoxicity in Salmonella typhimurium TA1535 harboring pSK1002 assessed as survival at 0.001 mg/ml in absence of Sprague-Dawley rat liver S9 fraction after by SOS/umu assay relative to control", "type": "toxicity, organism-based", "details": "salmonella enterica subsp. enterica serovar typhimurium, read-out: Survival"}, "[28]": {"assay": "Genotoxicity in Salmonella typhimurium TA1535 harboring pSK1002 assessed as umu gene induction at 0.001 mg/ml in absence of Sprague-Dawley rat liver S9 fraction after by SOS/umu assay relative to control", "type": "toxicity, organism-based", "details": "salmonella enterica subsp. enterica serovar typhimurium, read-out: FC"}, "[29]": {"assay": "Genotoxicity in Salmonella typhimurium TA1535 harboring pSK1002 assessed as survival at 0.001 mg/ml in presence of Sprague-Dawley rat liver S9 fraction after by SOS/umu assay relative to control", "type": "toxicity, organism-based", "details": "salmonella enterica subsp. enterica serovar typhimurium, read-out: Survival"}, "[30]": {"assay": "Genotoxicity in Salmonella typhimurium TA1535 harboring pSK1002 assessed as umu gene induction at 0.001 mg/ml in presence of Sprague-Dawley rat liver S9 fraction after by SOS/umu assay relative to control", "type": "toxicity, organism-based", "details": "salmonella enterica subsp. enterica serovar typhimurium, read-out: FC"}}, "data": [{"compound": "OC(CCN1CC=C(c2ccc(F)cc2)CC1)c1ccc2c(c1)OCO2", "note": "(stereo not given)", "values": [{"measurement": "IC50", "setting": "Plasmodium falciparum [1]", "result": 1.7, "unit": "µM"}, {"measurement": "IC50", "setting": "Plasmodium falciparum [2]", "result": 17.4, "unit": "µM"}, {"measurement": "viability at 0.125 mg/ml", "setting": "[3]", "result": 116, "unit": "%"}, {"measurement": "fold induction at 0.125 mg/ml", "setting": "[4]", "result": 0.8}, {"measurement": "viability at 0.125 mg/ml", "setting": "[5]", "result": 99.6, "unit": "%"}, {"measurement": "fold induction at 0.063 mg/ml", "setting": "[6]", "result": 0.9}, {"measurement": "viability at 0.063 mg/ml", "setting": "[7]", "result": 105, "unit": "%"}, {"measurement": "fold induction at 0.063 mg/ml", "setting": "[8]", "result": 0.9}, {"measurement": "viability at 0.031 mg/ml", "setting": "[9]", "result": 137, "unit": "%"}, {"measurement": "fold induction at 0.031 mg/ml", "setting": "[10]", "result": 0.7}, {"measurement": "viability at 0.016 mg/ml", "setting": "[11]", "result": 92.5, "unit": "%"}, {"measurement": "fold induction at 0.016 mg/ml", "setting": "[12]", "result": 0.9}, {"measurement": "viability at 0.016 mg/ml", "setting": "[13]", "result": 92, "unit": "%"}, {"measurement": "fold induction at 0.016 mg/ml", "setting": "[14]", "result": 1}, {"measurement": "viability at 0.008 mg/ml", "setting": "[15]", "result": 128, "unit": "%"}, {"measurement": "fold induction at 0.008 mg/ml", "setting": "[16]", "result": 0.7}, {"measurement": "viability at 0.008 mg/ml", "setting": "[17]", "result": 96, "unit": "%"}, {"measurement": "fold induction at 0.008 mg/ml", "setting": "[18]", "result": 1}, {"measurement": "viability at 0.004 mg/ml", "setting": "[19]", "result": 114, "unit": "%"}, {"measurement": "fold induction at 0.004 mg/ml", "setting": "[20]", "result": 0.8}, {"measurement": "viability at 0.004 mg/ml", "setting": "[21]", "result": 105, "unit": "%"}, {"measurement": "fold induction at 0.004 mg/ml", "setting": "[22]", "result": 0.9}, {"measurement": "viability at 0.002 mg/ml", "setting": "[23]", "result": 122, "unit": "%"}, {"measurement": "fold induction at 0.002 mg/ml", "setting": "[24]", "result": 0.8}, {"measurement": "viability at 0.002 mg/ml", "setting": "[25]", "result": 108, "unit": "%"}, {"measurement": "fold induction at 0.002 mg/ml", "setting": "[26]", "result": 1}, {"measurement": "viability at 0.001 mg/ml", "setting": "[27]", "result": 131, "unit": "%"}, {"measurement": "fold induction at 0.001 mg/ml", "setting": "[28]", "result": 0.5}, {"measurement": "viability at 0.001 mg/ml", "setting": "[29]", "result": 111, "unit": "%"}, {"measurement": "fold induction at 0.001 mg/ml", "setting": "[30]", "result": 0.7}]}]}
